# Laboratory results taken from ChEMBL document CHEMBL1157378, “Role for cell density in antifungal drug resistance in Candida albicans biofilms” (2007).
# Experiments:
# Type in all cases: functional
# Candida albicans [1] = assay: Antimicrobial activity against Chk1 deficient Candida albicans CHK21 at planktonic cell density of 10^8 cells/ml after 48 hrs by XTT assay; settings: CHK21, 48 h
# Method in brief: (§1)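 YNB-grown yeast (50 mM glucose, room temperature, shaken, to ~2 x 10^8 cells/ml) washed into MOPS-buffered RPMI 1640 with L-glutamine and set to the stated density. Exposed to twofold serial drug dilutions (1,024 to 0.0313 µg/ml) at 37°C, 48 h (caspofungin 24 h), with drug-free controls. Read-out: XTT (0.5 g/liter) plus 1 µM menadione, formazan at 490 nm.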
# Candida albicans [2] = assay: Antimicrobial activity against Chk1 deficient Candida albicans CHK21 dissociated biofilms at cell density of 10^3 cells/ml after 48 hrs by XTT assay; settings: CHK21, 48 h
# Method in brief: (§2)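 Polystyrene-well biofilms (48 h, 37°C) washed, then broken up in 100 µl RPMI by scraping and aspiration. Cells used undiluted (about 2 x 10^8 cells/ml equivalent) or adjusted by A600 against a hemacytometer-calibrated yeast standard curve. Drug exposure at 37°C for 48 h (caspofungin 24 h), then XTT/menadione read at 490 nm.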
# Candida albicans [3] = assay: Antimicrobial activity against Chk1 deficient Candida albicans CHK21 dissociated biofilms at cell density of 10^8 cells/ml after 48 hrs by XTT assay; settings: CHK21, 48 h; method in brief: as §2
# Candida albicans [4] = assay: Antimicrobial activity against Chk1 deficient Candida albicans CHK21 intact biofilms after 48 hrs by XTT assay; settings: CHK21, 48 h
# Method in brief: (§3)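 Biofilm seeded at 1 x 10^6 cells/ml in RPMI in polystyrene microtiter wells and grown 48 h at 37°C in a moist chamber. Washed once and drug added to the same well (twofold dilutions, 1,024 to 0.0313 µg/ml) for 48 h at 37°C (caspofungin 24 h). Read-out: XTT/menadione reduction at 490 nm.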
# Candida albicans [5] = assay: Antimicrobial activity against Candida albicans GDH2346 intact biofilms after 48 hrs by XTT assay; settings: GDH2346, 48 h; method in brief: as §3
# Candida albicans [6] = assay: Antimicrobial activity against Candida albicans FH1 at planktonic cell density of 10^3 cells/ml after 48 hrs by XTT assay; settings: FH1, 48 h; method in brief: as §1
# Candida albicans [7] = assay: Antimicrobial activity against Candida albicans FH1 at planktonic cell density of 10^8 cells/ml after 48 hrs by XTT assay; settings: FH1, 48 h; method in brief: as §1
# Candida albicans [8] = assay: Antimicrobial activity against Candida albicans FH1 dissociated biofilms at cell density of 10^3 cells/ml after 48 hrs by XTT assay; settings: FH1, 48 h; method in brief: as §2
# Candida albicans [9] = assay: Antimicrobial activity against Candida albicans FH1 dissociated biofilms at cell density of 10^8 cells/ml after 48 hrs by XTT assay; settings: FH1, 48 h; method in brief: as §2
# Candida albicans [10] = assay: Antimicrobial activity against Candida albicans FH1 intact biofilms after 48 hrs by XTT assay; settings: FH1, 48 h; method in brief: as §3
# Candida albicans [11] = assay: Antimicrobial activity against fluconazole-resistant Candida albicans FH5 at planktonic cell density of 10^3 cells/ml after 48 hrs by XTT assay; settings: FH5, 48 h; method in brief: as §1
# Candida albicans [12] = assay: Antimicrobial activity against fluconazole-resistant Candida albicans FH5 at planktonic cell density of 10^8 cells/ml after 48 hrs by XTT assay; settings: FH5, 48 h; method in brief: as §1
# Candida albicans [13] = assay: Antimicrobial activity against fluconazole-resistant Candida albicans FH5 dissociated biofilms at cell density of 10^3 cells/ml after 48 hrs by XTT assay; settings: FH5, 48 h; method in brief: as §2
# Candida albicans [14] = assay: Antimicrobial activity against fluconazole-resistant Candida albicans FH5 dissociated biofilms at cell density of 10^8 cells/ml after 48 hrs by XTT assay; settings: FH5, 48 h; method in brief: as §2
# Candida albicans [15] = assay: Antimicrobial activity against fluconazole-resistant Candida albicans FH5 intact biofilms after 48 hrs by XTT assay; settings: FH5, 48 h; method in brief: as §3
# Candida albicans [16] = assay: Antimicrobial activity against Cdr1, Cdr2 and Mdr1 deficient Candida albicans DSY1050 at planktonic cell density of 10^3 cells/ml after 48 hrs by XTT assay; settings: DSY1050, 48 h; method in brief: as §1
# Candida albicans [17] = assay: Antimicrobial activity against Cdr1, Cdr2 and Mdr1 deficient Candida albicans DSY1050 at planktonic cell density of 10^8 cells/ml after 48 hrs by XTT assay; settings: DSY1050, 48 h; method in brief: as §1
# Candida albicans [18] = assay: Antimicrobial activity against Cdr1, Cdr2 and Mdr1 deficient Candida albicans DSY1050 dissociated biofilms at cell density of 10^3 cells/ml after 48 hrs by XTT assay; settings: DSY1050, 48 h; method in brief: as §2
# Candida albicans [19] = assay: Antimicrobial activity against Cdr1, Cdr2 and Mdr1 deficient Candida albicans DSY1050 dissociated biofilms at cell density of 10^8 cells/ml after 48 hrs by XTT assay; settings: DSY1050, 48 h; method in brief: as §2
# Candida albicans [20] = assay: Antimicrobial activity against Cdr1, Cdr2 and Mdr1 deficient Candida albicans DSY1050 intact biofilms after 48 hrs by XTT assay; settings: DSY1050, 48 h; method in brief: as §3
# Candida albicans [21] = assay: Antimicrobial activity against Chk1 deficient Candida albicans CHK21 at planktonic cell density of 10^3 cells/ml after 48 hrs by XTT assay; settings: CHK21, 48 h; method in brief: as §1
# Candida albicans [22] = assay: Antimicrobial activity against Candida albicans SC5314 at planktonic cell density of 10^3 cells/ml after 48 hrs by XTT assay; settings: SC5314, 48 h; method in brief: as §1
# Candida albicans [23] = assay: Antimicrobial activity against Candida albicans SC5314 dissociated biofilms at cell density of 10^3 cells/ml after 48 hrs by XTT assay; settings: SC5314, 48 h; method in brief: as §2
# Candida albicans [24] = assay: Antimicrobial activity against Candida albicans SC5314 at planktonic cell density of 10^8 cells/ml after 48 hrs by XTT assay; settings: SC5314, 48 h; method in brief: as §1
# Candida albicans [25] = assay: Antimicrobial activity against Candida albicans SC5314 dissociated biofilms at cell density of 10^8 cells/ml after 48 hrs by XTT assay; settings: SC5314, 48 h; method in brief: as §2
# Candida albicans [26] = assay: Antimicrobial activity against Candida albicans SC5314 intact biofilms after 48 hrs by XTT assay; settings: SC5314, 48 h; method in brief: as §3
# Candida albicans [27] = assay: Antimicrobial activity against Candida albicans GDH2346 at planktonic cell density of 10^3 cells/ml after 48 hrs by XTT assay; settings: GDH2346, 48 h; method in brief: as §1
# Candida albicans [28] = assay: Antimicrobial activity against Candida albicans GDH2346 at planktonic cell density of 10^8 cells/ml after 48 hrs by XTT assay; settings: GDH2346, 48 h; method in brief: as §1
# Candida albicans [29] = assay: Antimicrobial activity against Candida albicans GDH2346 dissociated biofilms at cell density of 10^3 cells/ml after 48 hrs by XTT assay; settings: GDH2346, 48 h; method in brief: as §2
# Candida albicans [30] = assay: Antimicrobial activity against Candida albicans GDH2346 dissociated biofilms at cell density of 10^8 cells/ml after 48 hrs by XTT assay; settings: GDH2346, 48 h; method in brief: as §2
smiles,measurement,setting,value
CC(=O)N1CCN(c2ccc(OC[C@H]3CO[C@](Cn4ccnc4)(c4ccc(Cl)cc4Cl)O3)cc2)CC1 [KETOCONAZOLE],MIC80,Candida albicans [1],> 64 µg/mL
same,MIC80,Candida albicans [2],0.125 µg/mL
same,MIC80,Candida albicans [3],> 64 µg/mL
same,MIC80,Candida albicans [4],> 64 µg/mL
same,MIC80,Candida albicans [5],> 512 µg/mL
same,MIC80,Candida albicans [6],4 µg/mL
same,MIC80,Candida albicans [7],> 512 µg/mL
same,MIC80,Candida albicans [8],4 µg/mL
same,MIC80,Candida albicans [9],> 512 µg/mL
same,MIC80,Candida albicans [10],> 512 µg/mL
same,MIC80,Candida albicans [11],64 µg/mL
same,MIC80,Candida albicans [12],> 256 µg/mL
same,MIC80,Candida albicans [13],64 µg/mL
same,MIC80,Candida albicans [14],> 512 µg/mL
same,MIC80,Candida albicans [15],> 512 µg/mL
same,MIC80,Candida albicans [16],0.25 µg/mL
same,MIC80,Candida albicans [17],> 256 µg/mL
same,MIC80,Candida albicans [18],0.125 µg/mL
same,MIC80,Candida albicans [19],> 64 µg/mL
same,MIC80,Candida albicans [20],> 64 µg/mL
same,MIC80,Candida albicans [21],0.125 µg/mL
same,MIC80,Candida albicans [22],0.125 µg/mL
same,MIC80,Candida albicans [23],0.5 µg/mL
same,MIC80,Candida albicans [24],> 512 µg/mL
same,MIC80,Candida albicans [25],> 512 µg/mL
same,MIC80,Candida albicans [26],> 512 µg/mL
same,MIC80,Candida albicans [27],0.25 µg/mL
same,MIC80,Candida albicans [28],> 512 µg/mL
same,MIC80,Candida albicans [29],0.125 µg/mL
same,MIC80,Candida albicans [30],> 64 µg/mL
